Data on one molecule can be found in article PMC4021529 (British Journal of Cancer, 2014).

The nature of the series: Phase I 3+3 dose escalation: MTD and dose-limiting toxicities. Conditions: for maximum tolerated dose (MTD): Asian patients. The class given is in vivo, human. The procedure, abridged: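 Open-label 3+3 escalation run separately for each schedule. Test compound given as a 2-h IV infusion every 3 weeks: A on day 1 (100, 200, 250, 300 mg, up to 400), B on days 1 and 8 (50, 100, 150, 200 mg, up to 250). MTD was the highest dose with DLT in ≤1 of 6 patients in course 1. Graded by CTCAE v3.0. Up to 18 patients treated at the MTD.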

Each structure is given as a SMILES string. Where “and” joins values, the source holds several entries; their conditions need not be identical. Identical values can stand only once.

For the molecule `CC[C@@H]1C(=O)N(C)c2cnc(Nc3ccc(C(=O)N[C@H]4CC[C@H](N5CCN(CC6CC6)CC5)CC4)cc3OC)nc2N1C(C)C` [volasertib], the “time of occurrence of DLTs” value (both schedules) was 8–15 treatment days. In addition, the “patients with DLTs during course 1” value (expansion cohort schedule A, 300 mg) is recorded as “Four patients”. In addition, the “patients with DLTs” value (expansion cohort schedule B, 150 mg) is recorded as “None”. Under “schedule A, 300 mg (MTD)”, the “patients with thrombocytopenia (grade 4) as DLT in first course” value is on record as “Two patients”. For the same molecule, the “patients with a DLT related to neutropenia” value (schedule A, 300 mg (MTD), 17 patients) is “Four patients”. Besides, the “DLTs during course 1” value (schedule A, 300 mg (n=6), dose escalation) is given as “No DLTs”. For the setting “schedule A, 300 mg, two patients”, the “duration of febrile neutropenia reported as DLT” value is 3 days and 4 days. The “patients with DLTs in first treatment course” value was “All three patients” (schedule A, 350 mg (n=3)) and “two out of three patients” (schedule B, 200 mg (n=3)). The “maximum tolerated dose (MTD)” value came to 300 mg (schedule A: 2-h i.v. infusion day 1 every 3 weeks); 150 mg (schedule B: 2-h i.v. infusion days 1 and 8 every 3 weeks). Moreover, the “DLTs of thrombocytopenia (grade 4)” value (schedule B) is “no DLTs”. The “DLTs after intra-individual dose escalation from MTD to a higher dose” value (up to 350 mg (schedule A, 3 patients) and 200 mg (schedule B, 1 patient)) was “No DLTs”.
